Paper PMC5698725 (Chemistry (Weinheim an Der Bergstrasse, Germany), 2017)

Columns and labels:
Hydrolytic stability = type: physicochemical
Procedure, shortened: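 Test compound stirred for 24 hours in buffers: pH 2.0 and pH 4.5 citrate, pH 6.5 and pH 7.4 phosphate-buffered saline, pH 8.0 sodium borate. Hydrolytic stability is expressed as percent test compound recovered at 24 h.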

[1] = High-throughput metabolic stability assay, human liver microsomes; type: in vitro ADME; conditions: predicted from in vitro metabolic stability
Procedure, shortened: (§1)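 Predicted hepatic metabolic clearance from a high-throughput metabolic stability assay. Systems: pooled human, rat or mouse liver microsomes, or freshly harvested rat hepatocytes. Output is predicted blood clearance (CLb) in L h−1 kg−1.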

[2] = High-throughput metabolic stability assay, rat liver microsomes; type: in vitro ADME; conditions: predicted from in vitro metabolic stability
Procedure, shortened: as §1

[3] = High-throughput metabolic stability assay, mouse liver microsomes; type: in vitro ADME; conditions: predicted from in vitro metabolic stability
Procedure, shortened: as §1

[4] = tested on: freshly harvested rat hepatocytes (rHep); test: High-throughput metabolic stability assay, rat hepatocytes; type: in vitro ADME; conditions: predicted from in vitro metabolic stability
Procedure, shortened: as §1

[5] = Bidirectional Caco2 permeability assay; type: in vitro ADME; conditions: human, Caco-2
Caco2 = test: Bidirectional Caco2 permeability assay; type: in vitro ADME; conditions: Caco2, P app B–A/P app A–B

Recovered test compound (hydrolytic stability) (Hydrolytic stability; all tested pH values (2.0–8.0), 24 hours with stirring): 100%
recovery at 24 h (Hydrolytic stability; citrate buffer, pH 2): 100%
recovery at 24 h (Hydrolytic stability; citrate buffer, pH 4.5): 100%
recovery at 24 h (Hydrolytic stability; phosphate-buffered saline, pH 6.5): 100%
recovery at 24 h (Hydrolytic stability; phosphate-buffered saline, pH 7.4): 100%
recovery at 24 h (Hydrolytic stability; sodium borate buffer, pH 8): 100%
CLb hLMs (predicted blood clearance) [1]: 0.67 mL/min/kg
CLb rLMs (predicted blood clearance) [2]: 50 mL/min/kg
CLb mLMs (predicted blood clearance) [3]: 18.3 mL/min/kg
CLb rHep (predicted blood clearance) [4]: 60 mL/min/kg
Papp A→B [5]: 37.8 ×10⁻⁶ cm/s
efflux ratio [5]: 0.59
efflux ratio (Caco2): no evidence of efflux
Compound: N=S(=O)(c1ccccc1)N1CCCCC1 (stereo not shown) [2 a, 1 ‐(S‐Phenylsulfonimidoyl)piperidine]
